Screens as filed in PubChem BioAssay.
Sampled rows, rich in hits. Any-hit rate of the full collection: about 5.5%.
STAT3 inh: inhibitors of IL-6 induced STAT3 signaling; U3A cells, IL-6 STAT3-luciferase reporter, luminescence; host cell line lacks STAT1; inhibition, % at 5.5 µM; hit rate 0.89% among 190,000;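 active means inhibition above the mean inhibition across all screened compounds plus 3 SD, cut at about 44% in these data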
HSV augment: HSV replication enhancement. HSV replication augmentation in cells, fold increase. hit rate 0.005% among 220,000. maximum fold increase; in the data active means maximum fold increase above about 1.5; tested in PC3 cells
KCC2 mod: modulates chloride dependent transport by human KCC2; AID 1456; Q9H2X9; B-score of Tl+ flux slope (higher = more flux/activation; lower = inhibition) at 10 µM; KCC2 cells, thallium flux FluoZin-2 fluorescence; hit rate 2.2% among 190,000;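 active means thallium flux slope and its plate-corrected score both differing from the plate sample mean at a set confidence after two filtering rounds, in either direction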;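 further: slope of fluorescence scaled to starting intensity during 10 to 20 s after thallium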
Target sequence (Q9H2X9 whole entry, looked up): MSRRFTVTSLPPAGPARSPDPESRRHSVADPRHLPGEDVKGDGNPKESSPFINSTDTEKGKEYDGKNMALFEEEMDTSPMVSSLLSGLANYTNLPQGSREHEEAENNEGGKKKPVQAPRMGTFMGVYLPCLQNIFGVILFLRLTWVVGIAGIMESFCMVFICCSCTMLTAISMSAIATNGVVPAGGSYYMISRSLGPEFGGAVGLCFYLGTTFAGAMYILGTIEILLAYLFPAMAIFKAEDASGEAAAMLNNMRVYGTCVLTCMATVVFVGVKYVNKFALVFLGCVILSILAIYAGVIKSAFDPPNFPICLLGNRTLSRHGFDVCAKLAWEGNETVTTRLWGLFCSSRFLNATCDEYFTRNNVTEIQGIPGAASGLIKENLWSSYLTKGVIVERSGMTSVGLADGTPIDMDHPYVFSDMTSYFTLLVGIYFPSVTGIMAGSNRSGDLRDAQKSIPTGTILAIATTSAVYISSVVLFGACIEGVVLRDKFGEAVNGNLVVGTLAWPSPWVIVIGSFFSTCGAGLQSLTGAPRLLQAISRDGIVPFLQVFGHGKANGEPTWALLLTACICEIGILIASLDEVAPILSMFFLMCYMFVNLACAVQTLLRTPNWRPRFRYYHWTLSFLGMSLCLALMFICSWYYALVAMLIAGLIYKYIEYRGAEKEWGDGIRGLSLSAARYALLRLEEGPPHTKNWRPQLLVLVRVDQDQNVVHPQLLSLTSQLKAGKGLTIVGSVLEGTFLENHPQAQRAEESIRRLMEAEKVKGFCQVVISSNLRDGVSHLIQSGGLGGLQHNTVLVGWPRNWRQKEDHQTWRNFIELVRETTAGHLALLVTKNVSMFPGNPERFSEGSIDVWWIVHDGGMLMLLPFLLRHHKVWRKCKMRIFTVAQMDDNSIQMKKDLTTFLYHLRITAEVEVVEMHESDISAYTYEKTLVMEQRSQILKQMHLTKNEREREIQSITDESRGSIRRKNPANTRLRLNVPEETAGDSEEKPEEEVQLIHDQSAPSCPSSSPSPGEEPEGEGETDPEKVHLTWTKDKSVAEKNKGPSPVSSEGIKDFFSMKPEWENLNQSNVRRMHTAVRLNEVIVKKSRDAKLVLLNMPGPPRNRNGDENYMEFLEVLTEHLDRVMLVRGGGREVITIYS
STAT1 blocker: reduces IFN-gamma driven STAT1 reporter signal; inhibition, % at 5.5 µM; hit rate 0.35% among 200,000; NIH 3T3 STAT1-luciferase reporter, luminescence; AID 920;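 active means inhibition above a set limit, the mean inhibition across all tested compounds plus 3 SD, cut at about 34% in these data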
STAT1 act: STAT1 signaling activation. NIH 3T3 STAT1-luciferase reporter, IFN-gamma, luminescence; 100% = IFN-gamma alone, no compound. activation (% of control), % at 5.5 µM. hit rate 2.6% among 200,000;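 active means activation above the screen-wide mean activation plus 3 SD, cut at about 130% in these data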
STAT3 activator: activators of IL-6 induced STAT3 signaling. U3A cells, IL-6 STAT3-luciferase reporter, luminescence; 100% = signal with IL-6 EC80 alone. activation (% of control), % at 5.6 µM. hit rate 0.91% among 190,000. AID 871;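 active means activation above the screen-wide mean of compound activation plus 3 SD, cut at about 130% in these data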
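Material: STAT3-luciferase reporter U3A cells. Controls: IL-6-treated wells, 100% activation. Read-out: % activation versus median of IL-6-stimulated wells. Probe or stimulus: IL-6 stimulus at 33 ng/mL final. Timing: compound 1 h, then IL-6 6 h at 37 °C. Signal: reporter luminescence signal.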
Large screens that a line does not name were inactive.

CCSC(=Nc1ccccc1)Nc1ccccc1	none
Cc1cccc2c1OCC/C2=N\NC(=O)COc1ccccc1Cl	STAT1 act 130
CC1CCc2nc3sc4c(c3c(N)c2C1)CCCC4 (stereo unspecified)	none (no result: HSV augment)
O=C(CSc1ncnc2sc3c(c12)CCCC3)c1ccccc1	none
CCC(=O)Nc1nc2cc(OC)ccc2s1	STAT1 act 140
CCN1C(=O)c2ccc(C(=O)Nc3nccs3)cc2C1=O	none
CNc1nc(-c2ccc3c(c2)CCN3C(=O)CC(C)(C)C)c(C)s1	none
COc1ccc(NC(=O)Cn2nnc(C(=O)Nc3ccccc3C)c2N)cc1	none (no result: HSV augment)
Cc1ccc(NC(=O)C(=O)NCc2ccccn2)cc1	STAT1 act 134
O=S(=O)(Nc1ccc(-c2nc3cccnc3s2)cc1)c1ccc(Cl)s1	STAT1 act 131.4
COc1cc(SC)ccc1C(=O)Nc1ccc(S(=O)(=O)N2CCCC2)cc1	HSV augment inconclusive
Cc1nn(C)c(Oc2ccccc2)c1CCNC(=O)C(C)(C)C	none
O=C(NN=C1CCC(=NNC(=O)c2ccccn2)CC1)c1ccccn1	STAT1 act 138
CCN1CCN(C(=O)c2cc(S(=O)(=O)Nc3ccc(S(C)(=O)=O)cc3)ccc2Cl)CC1	none
CN1CCN(C(=O)Nc2cccc(-c3ccccc3)c2)CC1	none (no result: STAT3 inh, STAT1 blocker, STAT1 act, STAT3 activator)
CC(C)CCNC(=O)C1(c2cccs2)CCOCC1	none
O=C(Cn1nnc2ccccc21)Nc1ccc([N+](=O)[O-])cc1	none (no result: STAT3 inh, STAT1 blocker, STAT1 act, STAT3 activator)
COCCNC(=O)C(OC(=O)c1cc2oc(C)cc2n1C)C(C)C (stereo unspecified)	none
CCCCCCOc1ccc(C(CC(N)=O)C(=O)O)cc1 (stereo unspecified)	none
O=c1c2c(nc3cc(-c4cccc(Cl)c4)[nH]n13)CCC2	STAT1 act 135 (no result: KCC2 mod)
CCCCN(CCCC)C(=S)N/N=C/c1c(C)[nH]n(-c2ccccc2)c1=O	KCC2 mod 23
Cc1csc(SCc2nnc(-c3ccccc3Br)o2)n1	STAT1 act 134 (no result: KCC2 mod)
COc1ccc(C(=O)N=c2sc3c(C)ccc(OC)c3n2C)cc1	STAT1 act 141.6
CC(/C=N/NC(=O)Cc1cccs1)=C\c1ccco1	none
Cc1ccc(-c2nc(N/N=C/c3cccnc3)c3ccccc3n2)cc1	STAT3 inh 72, STAT1 blocker 57
CCC(=O)Nc1cccc(NC(=O)c2cc3ccccc3o2)c1	STAT1 act 148 (no result: HSV augment, KCC2 mod)
Cc1ccc(N/N=C(\C#N)C(=N)N2CCOCC2)cc1	STAT1 act 137.0
Cc1ccc(/C=N/c2sc3c(c2C#N)CCC3)s1	STAT1 act 150
Cc1cccc(C)c1OCC(=O)Nc1cccc(-c2nnc(-c3ccccc3)o2)c1	none
N=C1N(/N=C/c2ccccc2)C(=Nc2ccccc2)C(=S)N1c1ccccc1	STAT1 act 132
COc1ccccc1C1=NC(c2ccc(C)cc2)N=C1C (stereo unspecified)	STAT1 act 135
COc1cc(/C=C/C(=O)O)cc(S(=O)(=O)Nc2ccccc2Cl)c1OC	none
Cc1cccc(CSc2ccc(-c3ccco3)nn2)c1	STAT1 act 133
O=C(N/N=C/c1ccccn1)c1ccc(Br)cc1	KCC2 mod 4.2, STAT1 act 134
Cc1cc(C(=O)OCC(N)=O)c(C)n1-c1ccccc1	none
Cn1ccnc1SCC(=O)c1cccc(Br)c1	none
CCC(=O)Nc1nc2ccc3nc(C)sc3c2s1	STAT1 act 149 (no result: KCC2 mod)
Cc1ccc(/C=C/C(=O)c2ccccc2O)cc1	none (no result: STAT3 inh, STAT1 blocker, STAT1 act, STAT3 activator)
Cc1nn(Cc2ccccc2)c(Cl)c1/C=C/C(=O)OCC(=O)N1CCCC1=O	none
C/C(=N\NC(=S)Nc1cccc(C)c1)c1cccc(N)c1	KCC2 mod 9.2
COc1ccc(/C=N/NC(=O)c2[nH]c3ccc(Br)cc3c2-c2ccccc2)cc1	STAT3 activator 152
COc1ccccc1N1CCN(C(C)C(=O)N2CC(C)OC(C)C2)CC1 (stereo unspecified)	none
COC(=O)c1ccc(Cn2cnc3c(cnn3-c3ccc(Cl)cc3)c2=O)o1	none
COc1ccc(-c2csc(N(C)C(=O)c3cccs3)n2)cc1	STAT1 act 131
